Results gathered from unrelated publications.
Protocols differ between the studies behind these lines.
KDM1A: Lysine-specific histone demethylase 1A (KDM1A, Homo sapiens, UniProt O60341)
TRIM24: Transcription intermediary factor 1-alpha (TRIM24, Homo sapiens, UniProt O15164)

With O=C(O)c1ccc(CN2CCC(CN[C@@H]3C[C@H]3c3ccccc3)CC2)cc1 the KI (inactivation) was 2140 nM (KDM1A; enzyme activity; inhibitor).
With COc1cc2c(NC3CCN(C(C)C)CC3)nc(C3CCCCC3)nc2cc1OCCCN1CCCC1 the ΔTm was 8 °C (Histone-lysine N-methyltransferase EHMT1 (EHMT1, Homo sapiens, UniProt Q9H9B1); thermal stability; DSF; 100 µM).
The remaining binding of NS(=O)(=O)c1ccc(Nc2nc(-c3ccc(F)cc3)c3ccccc3n2)cc1 is reported as 1% (Bromodomain-containing protein 3, BD1 (BRD3, Homo sapiens, UniProt Q15059); binding; competition with immobilised ligand; 1 µM).
With Oc1ccc(-c2nc(-c3ccncc3)c(-c3ccc(F)cc3)[nH]2)cc1 the ΔTm was -0.23 °C (TRIM24; thermal stability; DSF; 10 µM).
CN1CCN(C(=O)[C@H](CCCN[C@@H]2C[C@H]2c2ccc(F)cc2)NC(=O)c2ccc(-n3ccnn3)cc2)CC1 gave a KI (inactivation) of 1190 nM (KDM1A; enzyme activity; inhibitor).
With Cc1ccc(C(=O)Nc2ccc(CN3CCN(C)CC3)c(C(F)(F)F)c2)cc1C#Cc1cnc2cccnn12 the remaining activity was 90% (Phosphatidylinositol 4-phosphate 3-kinase C2 domain-containing subunit beta (PIK3C2B, Homo sapiens, UniProt O00750); enzyme activity; inhibitor; 23.5 nM).
With COc1ccc([C@H]2c3[nH]c4ccccc4c3C[C@@H]3C(=O)N(C(C)(C)C)C(=O)N23)cc1OC the inhibition was 52% (cGMP-specific 3',5'-cyclic phosphodiesterase (PDE5A, Homo sapiens, UniProt O76074); enzyme activity; inhibitor; FP; 50 µM).
For Cc1cnc(Nc2ccc(OCCN3CCCC3)cc2)nc1Nc1cccc(S(=O)(=O)NC(C)(C)C)c1, the ΔTm was 3.4 °C (Bromodomain-containing protein 3, BD2 (BRD3, Homo sapiens, UniProt Q15059); thermal stability; DSF; 10 µM).
For Cc1cc2c(cc1N1C(=O)c3cccc4c(Cl)ccc(c34)C1=O)n(C)c(=O)n2C, the ΔTm was -1.4 °C (SP140L (Homo sapiens, UniProt Q9H930); thermal stability; DSF; 10 µM).
With C[S+]([O-])c1ccc(-c2nc(-c3ccncc3)c(-c3ccc(F)cc3)[nH]2)cc1 (stereo not drawn) the ΔTm was 1.4 °C (TRIM24; thermal stability; DSF; 10 µM).
The kon of CC(=O)N[C@H](C(=O)N[C@H](C(=O)N[C@@H](Cc1ccccc1)C(=O)N[C@H](C(=O)N[C@@H](CO)C(=O)N[C@@H](Cc1c[nH]c2ccccc12)C(=O)N[C@@H](CCC(=O)O)C(=O)N[C@@H](CCC(=O)O)C(=O)N[C@@H](Cc1ccc(O)cc1)C(=O)N[C@@H](CC(C)C)C(=O)N[C@@H](CC(=O)O)C(=O)N[C@@H](Cc1c[nH]c2ccccc12)C(=O)N[C@H](C(N)=O)C(C)C)[C@@H](C)O)C(C)C)[C@@H](C)O is reported as 260000 M⁻¹ s⁻¹ (Proprotein convertase subtilisin/kexin type 9 (PCSK9, Homo sapiens, UniProt Q8NBP7); binding; SPR).
For Nc1ncnc2occ(-c3ccc(NC(=O)Nc4cc(C(F)(F)F)ccc4F)cc3)c12, the remaining signal was 1.1% (Cyclin-dependent kinase 15 (CDK15, Homo sapiens, UniProt Q96Q40); cell-free assay; inhibitor; 20 µM).
